Activity calls are given as the source filed them. No cut-off for these calls is given here. Where only a bound is given, the exact number is not on record here.

Broadly, the inhibition is the drop in the measured response relative to a control, in per cent. As usually defined, the IC50 is the point on the concentration scale where inhibition reaches its midpoint.

Series [1] deals with T1, Tyrosinase (Mus musculus) (UniProt P11344).
T1 sequence (whole entry): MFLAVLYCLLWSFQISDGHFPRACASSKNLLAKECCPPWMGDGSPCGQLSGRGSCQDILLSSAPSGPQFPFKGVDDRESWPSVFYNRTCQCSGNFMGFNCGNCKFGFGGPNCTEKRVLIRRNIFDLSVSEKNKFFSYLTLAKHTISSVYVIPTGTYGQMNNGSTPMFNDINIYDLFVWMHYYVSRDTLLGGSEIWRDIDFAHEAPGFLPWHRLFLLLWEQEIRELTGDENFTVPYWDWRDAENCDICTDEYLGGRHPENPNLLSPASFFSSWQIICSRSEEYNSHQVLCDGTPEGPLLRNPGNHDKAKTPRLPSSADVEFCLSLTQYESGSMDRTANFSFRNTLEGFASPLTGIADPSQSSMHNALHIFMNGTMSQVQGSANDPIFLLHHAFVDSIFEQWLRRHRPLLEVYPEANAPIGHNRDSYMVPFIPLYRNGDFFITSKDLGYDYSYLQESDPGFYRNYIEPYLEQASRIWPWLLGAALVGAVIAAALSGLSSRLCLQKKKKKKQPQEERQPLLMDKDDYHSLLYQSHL
Put plainly: Inhibition of tyrosinase in mouse B16 cells assessed as reduction in melanin production at 500 uM after 3 days relative to control. In kind it is cell-based. The method in brief: (§1)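 Melanin content: B16 mouse melanoma cells were seeded at 1.5 × 10^4 cells/well and incubated 24 h. They were then exposed for 3 days to 125, 250 or 500 μM peptide in 5% FBS medium. Cells were harvested with 0.25% trypsin/1 mM EDTA, washed in PBS and lysed in 1 M NaOH, 1 h at 60 °C. Absorbance was read at 420 nm. Matched DMSO without peptide served as background.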

Series [2] addresses T2, Mushroom tyrosinase (Agaricus bisporus) (UniProt O42713+Q00024+C7FF04+C7FF05). Kind of series: Inhibition of mushroom tyrosinase diphenolase activity at 100 to 500 uM using L-DOPA as substrate. The essentials: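 Diphenolase: 2.0 mM L-dopa (stock, 100 μL) was mixed with 0.1 M phosphate buffer pH 6.5 and peptide or water, then preincubated 10 min at 30 °C. Mushroom tyrosinase (1320 units/mL stock) was added and dopachrome followed at 475 nm, 30 °C. Residual activity = rate (ΔA475/min) with inhibitor ÷ rate with water × 100. IC50 was estimated manually from inhibition curves. Performed three times.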

In series [3] the target is T2, Mushroom tyrosinase (Agaricus bisporus). Put plainly: Inhibition of mushroom tyrosinase monophenolase activity at 100 to 500 uM using L-tyrosine as substrate. The essentials: (§2)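 Monophenolase: 2.0 mM L-tyrosine (stock, 100 μL) in 0.1 M phosphate buffer pH 6.5 with peptide or water was preincubated 10 min at 30 °C. Mushroom tyrosinase (1320 units/mL stock) was added and absorbance at 475 nm monitored at 30 °C. Lag time was taken by extrapolating the linear dopachrome rise to the x-axis. Residual activity = (1/lag with inhibitor)/(1/lag with water) × 100. IC50 was read manually from curves. Triplicate.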

The target in series [4] is T1, Tyrosinase (Mus musculus). Kind of series: Inhibition of tyrosinase in mouse B16 cells assessed as reduction in melanin production at 125 to 500 uM after 3 days. In kind it is cell-based. The method in brief:
as §1

Another series has as its system B16. Put plainly: Cytotoxicity against mouse B16 cells assessed as reduction in cell viability at 125 to 500 uM after 3 days by WST1/MTT assay. It is filed as cell-based. The conditions noted are these: b16, 72 h. The essentials: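 B16 mouse melanoma cells were grown in Eagle's MEM with Earle's salts, 5% or 10% FBS and 1% penicillin–streptomycin, 37 °C, 5% CO2. They were seeded at 1.0 × 10^3 cells/well and left 24 h. Medium was then replaced with 5% FBS medium containing peptide at 125, 250 or 500 μM. After 3 days, viability was read by WST-1. Matched DMSO without peptide served as background. Three independent experiments; mean ± SD.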

In a further series the target is Mushroom tyrosinase (Agaricus bisporus, UniProt O42713+Q00024+C7FF04+C7FF05). Kind of series: Inhibition of mushroom tyrosinase monophenolase activity using L-tyrosine as substrate. The essentials: as §2

In the case of `OC[C@H]1O[C@@H](Oc2ccc(O)cc2)[C@H](O)[C@@H](O)[C@@H]1O`, the inhibition entry in series [1] is “Active”.

As to H-DTVHGQW-OH, the inhibition entry in series [2] and in series [3] was “inactive” each time.

Turning to H-HGGEGGRPY-OH, the inhibition result in series [2] and in series [4] was “inactive” throughout. Moreover, the inhibition result in series [3] is “Active”. Further, the Activity entry in the series with B16 was “Non-Toxic”.

In the case of H-HPTSEVY-OH, the inhibition result in series [2] and in series [4] was “inactive” in each case. Besides, the inhibition entry in series [3] is “Active”. Further, in the series with B16, the Activity result is “Non-Toxic”.

Turning to H-LQPSHY-OH, the inhibition entry in series [2] was “inactive”. For the same compound, on Mushroom tyrosinase, the IC50 came out at 156 µM. Moreover, in series [1], the inhibition was above 50%. Moreover, the Activity result in the series with B16 is reported as “Non-Toxic”.

In the case of H-WEAGQDQR-OH, the inhibition entry in series [2] and in series [3] was “inactive” each time.

Take H-WEEEPEDER-OH: the inhibition result in series [2] and in series [3] was “inactive” throughout.

The values above are taken from ChEMBL document CHEMBL4041462, “Rice Bran Protein as a Potent Source of Antimelanogenic Peptides with Tyrosinase Inhibitory Activity” (J Nat Prod, 2016).
